Experimental data published in ChEMBL document CHEMBL1156219, “Discovery of novel N-acylsulfonamide analogs as potent and selective EP3 receptor antagonists” (Bioorg Med Chem Lett, 2010).

Key:
[1] = target: T1, Prostaglandin E2 receptor EP1 subtype (Mus musculus, UniProt P35375); assay: Displacement of [3H]PGE2 from mouse EP1 receptor expressed in CHO cells after 60 mins by scintillation counter; format: cell-based
T1 sequence (P35375 whole entry): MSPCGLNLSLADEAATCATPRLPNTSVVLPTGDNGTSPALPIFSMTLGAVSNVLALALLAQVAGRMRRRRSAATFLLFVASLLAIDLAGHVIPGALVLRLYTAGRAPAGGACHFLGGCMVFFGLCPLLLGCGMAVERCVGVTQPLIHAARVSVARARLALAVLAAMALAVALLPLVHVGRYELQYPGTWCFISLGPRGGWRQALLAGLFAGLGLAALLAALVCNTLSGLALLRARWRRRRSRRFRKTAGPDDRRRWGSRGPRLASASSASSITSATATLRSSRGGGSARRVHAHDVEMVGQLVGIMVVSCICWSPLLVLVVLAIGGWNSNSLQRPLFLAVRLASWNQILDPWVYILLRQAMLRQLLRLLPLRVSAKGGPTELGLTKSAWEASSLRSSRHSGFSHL

Rattus norvegicus [2] = assay: Inhibition of PGE2-induced uterine contraction in pregnant rat at 1 mg/kg, id; format: functional; settings: route intraduodenal
Procedure, shortened: (§1)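 Pregnant rats received test agent intraduodenally (0.3 or 1 mg/kg tested). Uterine contraction was induced with PGE2 and suppression scored as % inhibition. Each value is the mean of two experiments.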

[3] = target: Prostaglandin E2 receptor EP2 subtype (Mus musculus, UniProt Q62053); assay: Displacement of [3H]PGE2 from mouse EP2 receptor expressed in CHO cells after 60 mins by scintillation counter; format: cell-based
[4] = target: Prostaglandin E2 receptor EP4 subtype (Mus musculus, UniProt P32240); assay: Displacement of [3H]PGE2 from mouse EP4 receptor expressed in CHO cells after 60 mins by scintillation counter; format: cell-based
Rattus norvegicus [5] = assay: Inhibition of PGE2-induced uterine contraction in pregnant rat at 0.3 mg/kg, id; format: functional; settings: route intraduodenal; procedure, shortened: as §1
Rattus norvegicus [6] = assay: Inhibition of PGE2-induced uterine contraction in id dosed pregnant rat; format: functional, organism-based; procedure, shortened: as §1
[7] = target: T2, Prostaglandin E2 receptor EP3 subtype (Mus musculus, UniProt P30557); assay: Displacement of [3H]PGE2 from mouse EP3 receptor expressed in CHO cells after 60 mins by scintillation counter; format: cell-based
T2 sequence (P30557 whole entry): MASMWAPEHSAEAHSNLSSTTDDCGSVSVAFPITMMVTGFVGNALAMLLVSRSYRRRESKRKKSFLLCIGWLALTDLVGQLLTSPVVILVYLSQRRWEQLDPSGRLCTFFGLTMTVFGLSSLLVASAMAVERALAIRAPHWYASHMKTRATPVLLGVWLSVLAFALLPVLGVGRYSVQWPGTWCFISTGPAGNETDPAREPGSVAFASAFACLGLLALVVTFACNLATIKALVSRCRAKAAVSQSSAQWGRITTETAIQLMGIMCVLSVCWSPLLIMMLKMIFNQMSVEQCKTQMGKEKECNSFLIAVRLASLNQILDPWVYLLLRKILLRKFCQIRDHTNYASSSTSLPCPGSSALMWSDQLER

[8] = target: T2, Prostaglandin E2 receptor EP3 subtype; assay: Antagonist activity at mouse EP3 receptor expressed in CHO cells assessed as inhibition of PGE2-induced increase in intracellular calcium level after 1 hr by FDSS in presence of 1% bovine serum albumin; format: functional, cell-based
Rattus norvegicus [9] = assay: Inhibition of PGE2-induced uterine contraction in pregnant rat at 3 mg/kg, po after 4 hrs; format: functional

Prostaglandin E2 receptor EP2 subtype, sequence (Q62053 whole entry): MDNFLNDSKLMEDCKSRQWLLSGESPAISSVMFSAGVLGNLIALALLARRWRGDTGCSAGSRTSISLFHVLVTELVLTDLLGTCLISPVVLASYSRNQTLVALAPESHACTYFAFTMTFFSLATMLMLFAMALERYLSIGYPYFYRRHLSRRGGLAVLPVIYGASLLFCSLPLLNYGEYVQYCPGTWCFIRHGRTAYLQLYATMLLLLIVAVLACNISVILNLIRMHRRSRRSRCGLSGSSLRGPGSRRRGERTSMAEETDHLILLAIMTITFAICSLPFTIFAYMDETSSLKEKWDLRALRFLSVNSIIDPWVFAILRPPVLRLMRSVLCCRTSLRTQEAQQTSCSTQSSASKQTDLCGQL
Prostaglandin E2 receptor EP4 subtype, sequence (P32240 whole entry): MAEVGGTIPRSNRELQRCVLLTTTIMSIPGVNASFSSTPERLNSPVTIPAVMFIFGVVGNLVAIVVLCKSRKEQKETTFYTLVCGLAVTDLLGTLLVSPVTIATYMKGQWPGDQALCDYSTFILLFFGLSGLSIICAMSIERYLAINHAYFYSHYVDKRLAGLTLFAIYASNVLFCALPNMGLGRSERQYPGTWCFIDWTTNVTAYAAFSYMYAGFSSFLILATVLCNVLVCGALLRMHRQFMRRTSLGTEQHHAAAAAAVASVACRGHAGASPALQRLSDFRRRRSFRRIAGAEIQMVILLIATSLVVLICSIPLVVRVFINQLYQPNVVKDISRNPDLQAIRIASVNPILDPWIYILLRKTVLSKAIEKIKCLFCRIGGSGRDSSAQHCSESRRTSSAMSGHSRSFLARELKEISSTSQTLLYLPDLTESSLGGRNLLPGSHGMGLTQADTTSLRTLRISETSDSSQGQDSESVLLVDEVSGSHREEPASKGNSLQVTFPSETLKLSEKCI

| SMILES | Ki [1] [nM] | inhibition in vivo at 1 mg/kg (Rattus norvegicus [2]) [%] | Ki [3] [nM] | Ki [4] [nM] | inhibition in vivo at 0.3 mg/kg (Rattus norvegicus [5]) [%] | inhibition (Rattus norvegicus [6]) | Ki [7] [nM] | IC50 [8] [nM] | inhibition in vivo at 3 mg/kg (Rattus norvegicus [9]) [%] |
| --- | --- | --- | --- | --- | --- | --- | --- | --- | --- |
| O=C(CCc1ccc(Cn2cccn2)cc1OCCc1ccc2ccccc2c1)NS(=O)(=O)c1ccc(F)c(F)c1 | 2100 | 76 | > 10000 | 2400 | 43 | Dose-dependent effect | 0.086 | 1.2 | – |
| N#Cc1cccc(OCc2ccc(CCC(=O)NS(=O)(=O)c3ccc(F)c(F)c3)c(OCCc3ccc4ccccc4c3)c2)c1 | > 10000 | 92 | > 10000 | 2300 | 50 | – | 0.51 | 24 | 66 |
| O=C(CCc1ccc(COc2cccnc2)cc1OCCc1ccc2ccccc2c1)NS(=O)(=O)c1ccc(F)c(F)c1 | 1700 | 71 | > 10000 | 710 | 44 | – | 0.16 | 0.4 | – |
| CS(=O)(=O)NC(=O)CCc1ccc(Cn2cccn2)cc1OCCc1ccc2ccccc2c1 | – | – | – | – | – | – | 22 | > 10000 | – |
| CN(C)Cc1ccc(CCC(=O)NS(=O)(=O)c2ccc(F)c(F)c2)c(OCCc2ccc3ccccc3c2)c1 | > 10000 | 32 | > 10000 | > 10000 | – | – | 8.2 | 24 | – |
| O=C(CCc1ccc(Cn2cccn2)cc1OCCc1ccc2ccccc2c1)NS(=O)(=O)c1ccc(Cl)c(Cl)c1 | – | – | – | – | – | – | 0.45 | 7.8 | – |
| O=C(CCc1ccc(Cn2cccn2)cc1OCCc1ccc2ccccc2c1)NS(=O)(=O)c1cccnc1 | – | – | – | – | – | – | 1 | 150 | – |
| O=C(NCc1ccc(Cn2cccn2)cc1OCCc1ccc2ccccc2c1)NS(=O)(=O)c1ccccc1 | – | – | – | – | – | – | 15 | 820 | – |
| O=C(CCc1ccc(Cn2cccn2)cc1OCCc1ccc2ccccc2c1)NS(=O)(=O)c1ccccc1 | – | – | – | – | – | – | 0.5 | 140 | – |
| N#Cc1cccc(S(=O)(=O)NC(=O)CCc2ccc(Cn3cccn3)cc2OCCc2ccc3ccccc3c2)c1 | – | – | – | – | – | – | 0.065 | 18 | – |
| Cc1cn(Cc2ccc(Cl)cc2Cl)c2c(/C=C/C(=O)NS(=O)(=O)c3cc(Cl)c(Cl)s3)cc(F)cc12 | – | – | – | – | – | – | – | – | 70 |
| Cc1csc(S(=O)(=O)NC(=O)CCc2ccc(Cn3cccn3)cc2OCCc2ccc3ccccc3c2)n1 | – | – | – | – | – | – | 0.35 | 110 | – |
| O=C(CCc1ccc(Cn2cccn2)cc1OCCOc1ccccc1)NS(=O)(=O)c1ccc(F)c(F)c1 | 2800 | 28 | > 10000 | > 10000 | – | – | 0.27 | 51 | – |
| O=C(O)CCc1ccc(Cn2cccn2)cc1OCCc1ccc2ccccc2c1 | – | – | – | – | – | – | 21 | – | – |
| O=C(CCc1ccc(Cn2cccn2)cc1OCCc1ccc2ccccc2c1)NS(=O)(=O)c1ccc(F)c(Cl)c1 | – | – | – | – | – | – | 0.22 | 5.5 | – |
| CN(CCOc1cc(Cn2cccn2)ccc1CCC(=O)NS(=O)(=O)c1ccc(F)c(F)c1)c1ccccc1 | 260 | 50 | > 10000 | 3500 | – | – | 0.12 | 3.8 | – |
| Cc1ccc(S(=O)(=O)NC(=O)CCc2ccc(Cn3cccn3)cc2OCCc2ccc3ccccc3c2)o1 | – | – | – | – | – | – | 0.58 | 88 | – |
| O=C(CCc1ccc(Cn2cccn2)cc1OCCc1ccccc1)NS(=O)(=O)c1ccc(F)c(F)c1 | 1300 | 51 | > 10000 | 2500 | 29 | – | 0.2 | 59 | – |
| Cc1ccc(S(=O)(=O)NC(=O)CCc2ccc(Cn3cccn3)cc2OCCc2ccc3ccccc3c2)cc1Cl | – | – | – | – | – | – | 0.43 | 10 | – |
| O=C(CCc1ccc(Cn2cccn2)cc1OCCc1cccc(N2CCOCC2)c1)NS(=O)(=O)c1ccc(F)c(F)c1 | 560 | 33 | > 10000 | 3700 | – | – | 0.54 | 6.4 | – |
| O=C(CCc1ccc(CN2CCOCC2)cc1OCCc1ccc2ccccc2c1)NS(=O)(=O)c1ccc(F)c(F)c1 | 5000 | 35 | > 10000 | > 10000 | – | – | 1.2 | 47 | – |
| O=C(NS(=O)(=O)CCc1ccc(Cn2cccn2)cc1OCCc1ccc2ccccc2c1)c1ccccc1 | – | – | – | – | – | – | 140 | > 10000 | – |
| O=C(CCc1ccc(Cn2cccn2)cc1OCCc1ccc2ccccc2c1)NS(=O)(=O)c1ccccn1 | – | – | – | – | – | – | 1.6 | 190 | – |
